The values that follow come from ChEMBL document CHEMBL2046279, “Trigoflavidols A-C, degraded diterpenoids with antimicrobial activity, from Trigonostemon flavidus” (J Nat Prod, 2012).

One assay concerns A549. The experiment in a line: Cytotoxicity against human A549 cells by MTT assay. Format: functional, cell-based.
Assay [1] deals with Staphylococcus aureus. The experiment in a line: Antimicrobial activity against Staphylococcus aureus by agar plate punch assay. Format: functional. In short, it runs like this:
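Compounds dissolved in DMSO at 500 μg/mL; 50 μL placed in a 6 mm well punched in MH agar smeared with test organism suspension (1.5 × 10^9 cfu/mL). Read-out is diameter of the inhibition zone.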

In a further assay the test system is SW480. The experiment in a line: Cytotoxicity against human SW480 cells by MTT assay. It is filed as functional, cell-based. (In general: Formazan colour is commonly taken as a measure of viable cells.)
The test system of the next assay is HL-60. Put plainly: Cytotoxicity against human HL60 cells by MTT assay. It is filed as functional, cell-based.
For the next assay, the system named is MCF7. Put plainly: Cytotoxicity against human MCF7 cells by MTT assay. It is filed as functional, cell-based.
The test system of assay [2] is Staphylococcus aureus. The experiment in a line: Antimicrobial activity against 82 isolates of methicillin-resistant Staphylococcus aureus after 18 hrs by two-fold dilution method. It is filed as functional.
The next assay relates to SMMC-7721. The experiment in a line: Cytotoxicity against human SMMC7721 cells by MTT assay. Format: functional, cell-based.
Assay [3] has as its system Staphylococcus aureus. The experiment in a line: Antimicrobial activity against 8 isolates of methicillin-resistant Staphylococcus aureus after 18 hrs by two-fold dilution method. Format: functional.
In assay [4] the test system is Staphylococcus aureus. The experiment in a line: Antimicrobial activity against Staphylococcus aureus after 18 hrs by two-fold dilution method. It is filed as functional.

pIC50: −log10 of the molar value. ≈ marks a conversion by molar mass, not a printed value. Some results are limits rather than exact numbers.

The pIC50 is the IC50 on a negative log10 scale, so that one unit is a factor of ten. A higher pIC50 goes with a low IC50. The MIC is the smallest concentration in the dilution series that meets the test's criterion for growth inhibition. A lower MIC goes with greater potency. In the case of `COC(=O)[C@@]1(O)[C@]2(Oc3cc4c(cc(OC)c5cc(C)c(O)cc54)c(C)c3O2)c2c(cc(OC)c3cc(C)c(O)cc23)[C@@]1(C)O` (relative stereo), the pIC50 in the assay on A549 was 4.70; in the assay on SW480, 4.80; in the assay on HL-60, 4.68; with MCF7, 4.83; in the assay on SMMC-7721 it was 4.67. Besides, the “diameter of the inhibition zone (DIZ)” value in the assay on Staphylococcus aureus [1] is listed as over 10 mm. Also, the results for the minimum inhibitory concentration (MIC) against Staphylococcus aureus [2], in the assay with Staphylococcus aureus [3] and with Staphylococcus aureus [4] were 6.25 µg/mL (≈ 10.2 µM), 3.12 µg/mL (≈ 5.09 µM) and 1.56 µg/mL (≈ 2.55 µM), respectively.

`COC(=O)[C@@]1(O)[C@@]2(Oc3cc4c(cc(OC)c5cc(C)c(O)cc54)c(C)c3O2)c2c(cc(OC)c3cc(C)c(O)cc23)[C@@]1(C)O` [TRIGOFLAVIDOL B]: the pIC50 in the assay with A549 was 4.77; in the assay on SW480 it was 4.81; in the assay on HL-60, under 4.40; with MCF7, 4.83; with SMMC-7721, 4.71. For the same compound, in the assay with Staphylococcus aureus [1], the “diameter of the inhibition zone (DIZ)” value is on record as over 10 mm. The MIC against Staphylococcus aureus [2] is 3.12 µg/mL (≈ 5.09 µM); against Staphylococcus aureus [3], 3.12 µg/mL (≈ 5.09 µM); against Staphylococcus aureus [4], 1.56 µg/mL (≈ 2.55 µM).

With `Cc1cc2c(cc1O)C1=C(C3=C4C(=CC(=O)c5cc(C)c(O)cc54)C(C)(C)C3=O)C(=O)C(C)(C)C1=CC2=O` [NEOBOUTOMANNIN], the negative logarithm of the IC50 (pIC50) in the assay with A549, with SW480, with HL-60, with MCF7 and in the assay on SMMC-7721 was under 4.40 in each case. For the same compound, the minimal inhibitory concentration (MIC) against Staphylococcus aureus [4] is over 50 µg/mL.

For `CN[C@H](CC(C)C)C(=O)N[C@H]1C(=O)N[C@@H](CC(N)=O)C(=O)N[C@H]2C(=O)N[C@H]3C(=O)N[C@H](C(=O)N[C@H](C(=O)O)c4cc(O)cc(O)c4-c4cc3ccc4O)[C@H](O)c3ccc(c(Cl)c3)Oc3cc2cc(c3O[C@@H]2O[C@H](CO)[C@@H](O)[C@H](O)[C@H]2O[C@H]2C[C@](C)(N)[C@H](O)[C@H](C)O2)Oc2ccc(cc2Cl)[C@H]1O.Cl` [VANCOMYCIN HYDROCHLORIDE], the MIC against Staphylococcus aureus [2] is 0.78 µg/mL; with Staphylococcus aureus [3] it was 0.78 µg/mL; against Staphylococcus aureus [4], 1.56 µg/mL.

For the compound `COc1cc2c(cc(OC)c3cc(C)c(O)cc32)oc1=O` [TRIGOFLAVIDOL C], the pIC50 in the assay on A549, in the assay on SW480, in the assay with HL-60, in the assay with MCF7 and with SMMC-7721 was under 4.40 in each case. In the assay with Staphylococcus aureus [4], this compound registered a minimum inhibitory concentration (MIC) of over 50 µg/mL.

As to `COc1cc2c(cc(OC)c3cc(C)c(O)cc32)c(C)c1O` [TRIGONOCHINENE E], the pIC50 in the assay on A549 was 4.68; in the assay with SW480, 4.69; in the assay with HL-60 it was 5.43; with MCF7 it was 4.74; in the assay with SMMC-7721, 4.54. In addition, the “diameter of the inhibition zone (DIZ)” value in the assay on Staphylococcus aureus [1] is listed as over 10 mm. The compound also had a minimal inhibitory concentration (MIC) with Staphylococcus aureus [4] of over 50 µg/mL.
